How the values were obtained:
Type in all cases: functional, organism-based
Mus musculus [1] = organism: Mus musculus; assay: Radioactivity uptake in the muscle was expressed as a percentage of the injected radioactive dose per gram of tissue (% ID/g) in B16/F1 Murine Melanoma-Bearing C57 Mice at 4 h
Summary of the method: (§1)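 C57 BL/6 female mice (7–8 weeks) carried B16/F1 tumours from 1×10^6 cells given s.c. in the right flank; tumours were ~500 mg at 9–10 days. Each mouse received […] of HPLC-purified, neutralized 111In-DOTA peptide via the tail vein. Mice were killed at 0.5, 2, 4 or 24 h pi. Tissues were weighed and γ-counted, expressed as % ID/g; ratios were tumor/tissue % ID/g.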

Mus musculus [2] = organism: Mus musculus; assay: Uptake Ratio of Tumor/blood (each in % ID/g) in B16/F1 Murine Melanoma-Bearing C57 Mice at 0.5 h; summary of the method: as §1
Mus musculus [3] = organism: Mus musculus; assay: Uptake Ratio of Tumor/lungs (each in % ID/g) in B16/F1 Murine Melanoma-Bearing C57 Mice at 24 h
Summary of the method: (§2)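 Female C57 BL/6 mice, 7–8 weeks old, carried subcutaneous right-flank B16/F1 tumors from 1×10^6 cells and were used 9–10 days later at ~500 mg tumor weight. Each received […] of HPLC-purified, pH-neutralized ¹¹¹In-DOTA peptide by tail vein. Tumor and organs were excised at the stated time, weighed and γ-counted. Each tissue was taken as % ID/g, and tumor/normal-tissue ratios were formed from these values.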

Mus musculus [4] = organism: Mus musculus; assay: Radioactivity uptake in the kidneys was expressed as a percentage of the injected radioactive dose per gram of tissue (% ID/g) in B16/F1 Murine Melanoma-Bearing C57 Mice at 0.5 h; conditions: Kidney; summary of the method: as §1
Mus musculus [5] = organism: Mus musculus; assay: Radioactivity uptake in the pancreas was expressed as a percentage of the injected radioactive dose per gram of tissue (% ID/g) in B16/F1 Murine Melanoma-Bearing C57 Mice at 24 h; summary of the method: as §1
Mus musculus [6] = organism: Mus musculus; assay: Radioactivity uptake in the blood was expressed as a percentage of the injected radioactive dose per gram of tissue (% ID/g) in B16/F1 Murine Melanoma-Bearing C57 Mice at 24 h; summary of the method: as §1
Mus musculus [7] = organism: Mus musculus; assay: Radioactivity uptake in the blood was expressed as a percentage of the injected radioactive dose per gram of tissue (% ID/g) in B16/F1 Murine Melanoma-Bearing C57 Mice at 0.5 h; summary of the method: as §1
Mus musculus [8] = organism: Mus musculus; assay: Radioactivity uptake in the muscle was expressed as a percentage of the injected radioactive dose per gram of tissue (% ID/g) in B16/F1 Murine Melanoma-Bearing C57 Mice at 0.5 h; summary of the method: as §1
Mus musculus [9] = organism: Mus musculus; assay: Radioactivity uptake in the kidneys was expressed as a percentage of the injected radioactive dose per gram of tissue (% ID/g) in B16/F1 Murine Melanoma-Bearing C57 Mice at 4 h; conditions: Kidney; summary of the method: as §1
Mus musculus [10] = organism: Mus musculus; assay: Uptake Ratio of Tumor/kidneys (each in % ID/g) in B16/F1 Murine Melanoma-Bearing C57 Mice at 2 h; conditions: Kidney; summary of the method: as §1
Mus musculus [11] = organism: Mus musculus; assay: Radioactivity uptake in the pancreas was expressed as a percentage of the injected radioactive dose per gram of tissue (% ID/g) in B16/F1 Murine Melanoma-Bearing C57 Mice at 4 h; summary of the method: as §1
Mus musculus [12] = organism: Mus musculus; assay: Radioactivity uptake in the spleen was expressed as a percentage of the injected radioactive dose per gram of tissue (% ID/g) in B16/F1 Murine Melanoma-Bearing C57 Mice at 2 h; summary of the method: as §1
Mus musculus [13] = organism: Mus musculus; assay: Uptake Ratio of Tumor/liver (each in % ID/g) in B16/F1 Murine Melanoma-Bearing C57 Mice at 0.5 h; summary of the method: as §1
Mus musculus [14] = organism: Mus musculus; assay: Radioactivity uptake in the lungs was expressed as a percentage of the injected radioactive dose per gram of tissue (% ID/g) in B16/F1 Murine Melanoma-Bearing C57 Mice at 2 h; conditions: Lung; summary of the method: as §1
Mus musculus [15] = organism: Mus musculus; assay: Radioactivity uptake in the blood was expressed as a percentage of the injected radioactive dose per gram of tissue (% ID/g) in B16/F1 Murine Melanoma-Bearing C57 Mice at 4 h; summary of the method: as §1
Mus musculus [16] = organism: Mus musculus; assay: Radioactivity uptake in the spleen was expressed as a percentage of the injected radioactive dose per gram of tissue (% ID/g) in B16/F1 Murine Melanoma-Bearing C57 Mice at 4 h; summary of the method: as §1
Mus musculus [17] = organism: Mus musculus; assay: Radioactivity uptake in the heart was expressed as a percentage of the injected radioactive dose per gram of tissue (% ID/g) in B16/F1 Murine Melanoma-Bearing C57 Mice at 4 h; summary of the method: as §1
Mus musculus [18] = organism: Mus musculus; assay: Uptake Ratio of Tumor/kidneys (each in % ID/g) in B16/F1 Murine Melanoma-Bearing C57 Mice at 4 h; conditions: Kidney; summary of the method: as §1
Mus musculus [19] = organism: Mus musculus; assay: Radioactivity uptake in the spleen was expressed as a percentage of the injected radioactive dose per gram of tissue (% ID/g) in B16/F1 Murine Melanoma-Bearing C57 Mice at 0.5 h; summary of the method: as §1
Mus musculus [20] = organism: Mus musculus; assay: Uptake Ratio of Tumor/lungs (each in % ID/g) in B16/F1 Murine Melanoma-Bearing C57 Mice at 0.5 h; summary of the method: as §2
Mus musculus [21] = organism: Mus musculus; assay: Radioactivity uptake in the blood was expressed as a percentage of the injected radioactive dose per gram of tissue (% ID/g) in B16/F1 Murine Melanoma-Bearing C57 Mice at 2 h; summary of the method: as §1
Mus musculus [22] = organism: Mus musculus; assay: Radioactivity uptake in the pancreas was expressed as a percentage of the injected radioactive dose per gram of tissue (% ID/g) in B16/F1 Murine Melanoma-Bearing C57 Mice at 0.5 h; summary of the method: as §1
Mus musculus [23] = organism: Mus musculus; assay: Uptake Ratio of Tumor/lungs (each in % ID/g) in B16/F1 Murine Melanoma-Bearing C57 Mice at 4 h; summary of the method: as §2
Mus musculus [24] = organism: Mus musculus; assay: Uptake of [111In]-labeled compound in liver at 2 h pi in the absence of […]
Summary of the method: (§3)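 C57 BL/6 female mice, 7–8 weeks old, inoculated s.c. in right flank with 1×10^6 B16/F1 melanoma cells. Used 9–10 days later at tumor weight ~500 mg. […] HPLC-purified 111In-DOTA peptide (neutral pH) given via tail vein, with or without […]. Killed 2 h pi. Tissues weighed and gamma-counted. Uptake expressed as % ID/g.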

Mus musculus [25] = organism: Mus musculus; assay: Uptake of [111In]-labeled compound in tumor at 2 hr pi in the absence of […]; summary of the method: as §3
Mus musculus [26] = organism: Mus musculus; assay: Uptake of [111In]-labeled compound in liver at 2 hr pi in the presence of […]; summary of the method: as §3
Mus musculus [27] = organism: Mus musculus; assay: Uptake of [111In]-labeled compound in blood at 2 hr pi in the presence of […]; summary of the method: as §3
Mus musculus [28] = organism: Mus musculus; assay: Uptake of [111In]-labeled compound in pancreas at 2 hr pi in the absence of 10 mg NDP; summary of the method: as §3
Mus musculus [29] = organism: Mus musculus; assay: Uptake of [111In]-labeled compound in heart at 2 hr pi in the absence of […]; summary of the method: as §3
Mus musculus [30] = organism: Mus musculus; assay: Uptake of [111In]-labeled compound in tumor at 2 hr pi in the presence of 10 mg NDP; summary of the method: as §3
Mus musculus [31] = organism: Mus musculus; assay: Uptake of [111In]-labeled compound in blood at 2 hr pi in the absence of […]; summary of the method: as §3
Mus musculus [32] = organism: Mus musculus; assay: Uptake of [111In]-labeled compound in kidney at 2 hr pi in the absence of […]; summary of the method: as §3
Mus musculus [33] = organism: Mus musculus; assay: Uptake of [111In]-labeled compound in heart at 2 hr pi in the presence of […]; summary of the method: as §3

Substance	ID/g (Mus musculus [1])	Uptake ratio (Mus musculus [2])	Uptake ratio (Mus musculus [3])	ID/g (Mus musculus [4])	ID/g (Mus musculus [5])	ID/g (Mus musculus [6])	ID/g (Mus musculus [7])	ID/g (Mus musculus [8])	ID/g (Mus musculus [9])	Uptake ratio (Mus musculus [10])	ID/g (Mus musculus [11])	ID/g (Mus musculus [12])	Uptake ratio (Mus musculus [13])	ID/g (Mus musculus [14])	ID/g (Mus musculus [15])	ID/g (Mus musculus [16])	ID/g (Mus musculus [17])	Uptake ratio (Mus musculus [18])	ID/g (Mus musculus [19])	Uptake ratio (Mus musculus [20])	further results
Ac-Lys(DOTA)-ReCCEHdFRWCKPV-NH2	0.017%	3.8	22.9	23.4%	0.18%	0.072%	1.99%	0.42%	19%	0.46	0.057%	0.11%	10.7	0.18%	0.082%	0.19%	0.029%	0.28	0.51%	4.7	ID/g (Mus musculus [21]): 0.09%; ID/g (Mus musculus [22]): 0.48%; Uptake ratio (Mus musculus [23]): 48.4
DOTA-ReCCEHdFRWCKPV-NH2	0.093%	6.9	169	13%	0.027%	0.01%	1.57%	0.42%	9.27%	1.3	0.043%	0.09%	18.4	0.18%	0.034%	0.22%	0.12%	1.1	0.59%	6.6	ID/g (Mus musculus [21]): 0.065%; ID/g (Mus musculus [22]): 0.62%; Uptake ratio (Mus musculus [23]): 100
DOTA-ReCCEHdFRWCKPV-OH	0.035%	6.9	85.1	11.5%	0.064%	0.1%	1.56%	0.39%	8.7%	1.1	0.074%	0.2%	23.1	0.18%	0.056%	0.15%	0.12%	1.1	0.4%	9	ID/g (Mus musculus [21]): 0.11%; ID/g (Mus musculus [22]): 0.39%; Uptake ratio (Mus musculus [23]): 92
DOTA-ReCCEHdFRWCKPVD-OH	0.047%	6.8	105	11.5%	0.017%	0.018%	1.33%	0.25%	8.13%	1.1	0.031%	0.23%	20.7	0.16%	0.051%	0.16%	0.054%	0.91	0.29%	7.8	ID/g (Mus musculus [21]): 0.05%; ID/g (Mus musculus [22]): 0.27%; Uptake ratio (Mus musculus [23]): 104
DOTA-ReCCEHdFRWCRPV-NH2	0.086%	9.7	43.7	9.31%	0.081%	0.06%	1.7%	0.39%	7.37%	2	0.015%	0.27%	25.2	0.3%	0.085%	0.27%	0.054%	2.5	0.78%	11.1	ID/g (Mus musculus [24]): 0.38%; ID/g (Mus musculus [25]): 17.3%; ID/g (Mus musculus [26]): 1.61%; ID/g (Mus musculus [27]): 0.27%; ID/g (Mus musculus [28]): 0.08%; ID/g (Mus musculus [21]): 0.21%; ID/g (Mus musculus [29]): 0.07%; ID/g (Mus musculus [30]): 1.95%; ID/g (Mus musculus [31]): 0.21%; ID/g (Mus musculus [22]): 0.41%; ID/g (Mus musculus [32]): 8.72%; ID/g (Mus musculus [33]): 0.33%; Uptake ratio (Mus musculus [23]): 122
